Test results taken from ChEMBL document CHEMBL4513216, “Probing the Open Global Health Chemical Diversity Library for Multistage-Active Starting Points for Next-Generation Antimalarials” (ACS Infect Dis, 2020).

Experiment: Toxicity liver stage against HepG2, at 10uM
Assay type: cell-based
Parameters: test concentration 10 uM, cell line HepG2-A16-CD81EGFP
Settings: human, HepG2-A16-CD81EGFP cells; read-out: INHIBITION
Summary of the method: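 Uninfected HepG2-A16-CD81EGFP cells, 3 × 10^3 per well, 1536-well, plated on prespotted compound at 10 μM final, parasite-free screening media added to match infected plates; puromycin 10 μM positive, DMSO 0.5% negative; run in parallel with 48 h PbLuc assay at 37 °C, 5% CO2; viability by CellTiter-Glo luminescence, normalized to controls.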

SMILES	cytotoxicity at 10 µM [%]
COC(=O)c1ccc(Cn2nc(C)cc2C)cc1	10.8
F[C@@H]1CN(Cc2ccccc2)C[C@@H]1OCc1nc2ccccc2[nH]1	4.61
COC(=O)c1cccc2nc([C@H]3CCN(Cc4ccccc4F)C3)oc12	-5.46
Cc1cccc(O[C@H]2COCCN(Cc3sc(C)nc3C)C2)n1	-1.5
CCOCCNC(=O)c1cccnc1Sc1cc(OC)ccc1OC	0.354
Cc1cc(=O)n(CCNC(=O)c2ccccc2Cl)cn1	-5.07
CNC(=O)c1nc2c(s1)CCN(C(=O)c1ccc(OC)cc1)CC2	0.428
COCc1ncn2c1CN(S(=O)(=O)c1cccc(F)c1)CC2	4.06
O=C(NCCCN1CCCC1=O)c1nc(-c2ccc3[nH]ccc3c2)no1	-3.43
CC(C)n1[nH]c(=O)c2c1NC(=O)CC2c1cccc2cccnc12 (stereo not drawn)	2.83
Cn1nc(CNC(=O)C2CC2)cc1C1CC1	1.96
CC(C)NC(=O)c1ccc2c(c1)nc1n2CCN(C(C)C)C1	3.54
CCn1cc(C(=O)N2CCOCC2)cn1	0.805
O=C(Nc1cc(-c2cccnc2)no1)C1CCCCC1	0.171
CCn1cc(CN(C)S(=O)(=O)c2ccc(Cl)cc2)cn1	3.77
CNc1ncc(CN(C)CCN2CCCCC2)cn1	17.7
CC(C)N1CCC(Cc2cncc(-c3cccc(C(=O)O)c3)n2)C1 (stereo not drawn)	9.11
Cn1cc(C2CCCN2C(=O)c2cnc(-c3ccccn3)s2)cn1 (stereo not drawn)	-8.1
COc1ccc(OCCN(C)S(=O)(=O)N2CCOCC2)cc1	3.11
NC(=O)c1ccc(N2CCN(CCCc3cn[nH]c3)CC2)cc1	-153
COc1ncccc1CNCc1cnc(N2CCOCC2)nc1	2.38
O=C(NCC1CC1)c1ccc(NC(=O)c2ccco2)cc1	7.91
CCS(=O)(=O)CCSc1ccc(Br)cc1	-7

SMILES	cytotoxicity at 10 µM [%]
CN(Cc1cc(Br)cn1C)C(=O)c1cccnc1	-5.95
COCCNC(=O)NCC(C)c1ccccc1OC (stereo not drawn)	0.284
Cc1nc(CN2CCCN(C(=O)c3cccn3C)CC2)cs1	-2.06
CCCN(Cc1ccccc1O)S(=O)(=O)N(C)CC	10.2
c1cnc(-c2nc(C3CCOC3)no2)cn1 (stereo not drawn)	7.09
Cc1noc(C)c1CCCNC(=O)C1CCCN(C(=O)C2CC2)C1 (stereo not drawn)	-0.185
COc1cc(C(C)=O)ccc1OCC(=O)N(CC(C)C#N)C1CC1 (stereo not drawn)	-2.45
Cn1c(NCC(=O)N2CCCCC2)c(C#N)c(=O)n(C)c1=O	5.83
COc1ccc(N(C)C(=O)c2ccc(Cl)c(S(C)(=O)=O)c2)cn1	-11.2
CCc1ncncc1C(=O)NCCNC(=O)c1ccc(C)c(F)c1	7.67
Cc1ccc(S(=O)(=O)NC(=O)COc2cccc(C#N)c2)c(C)c1	3.73
CC(NC(=O)Nc1cc(F)cc(F)c1)c1nc[nH]n1 (stereo not drawn)	-4.02
CC(Cn1cccn1)NC(=O)Nc1ccc(N2CCCC2)nc1 (stereo not drawn)	-0.708
CN(CC(N)=O)Cc1ccc(F)cc1Cl	-3.53
CC(C)c1cc(NC(=O)CN2CCc3nn(C)c(=O)cc3C2)on1	-4.44
Cc1cc(NC(=O)N2CCOC(C(N)=O)C2)ccc1Br (stereo not drawn)	-154
COc1ccc(NC(=O)N(CCO)Cc2ccsc2)cc1	1.37
Cc1ccc(C(=O)NCC2Cc3ccccc3O2)cc1S(C)(=O)=O (stereo not drawn)	1.05
CCCc1cc(N2CCCC2Cn2cc(C)cn2)n2ncnc2n1 (stereo not drawn)	3.04
NS(=O)(=O)CCN1CCOC(c2ccsc2)C1 (stereo not drawn)	5.31
Cc1cc(C)c2c(c1)C(NC(=O)CSCc1ccncc1)CCO2 (stereo not drawn)	4.17
Cc1ncc(COc2ccc(N(C)S(C)(=O)=O)cc2)s1	5.89
CC(C)OCc1cccc(NC(=O)N2CCCC(CCC(N)=O)C2)c1 (stereo not drawn)	3.49

SMILES	cytotoxicity at 10 µM [%]
COc1ccc(C(C)Nc2ncc(C(N)=O)cc2Cl)cc1OC (stereo not drawn)	3.54
CN(C)CCN(C)C(=O)Nc1cc(F)cc(N2CCCC2)c1	-2.22
CC(C#N)NS(=O)(=O)c1ccc2c(c1)N(C)CCC2 (stereo not drawn)	-4.28
Cc1nc(-c2ccsc2)ccc1C(=O)O	-13.8
Cc1ccccc1[C@@H]1CN(CCOCCO)C[C@H]1C(=O)O	-4.54
Cn1c(Cn2ccnc2)nnc1C1CCN(C(=O)c2ccoc2)CC1	-120
CC(C)Cc1cc(C(=O)NCC2CCCN(c3ccccn3)C2)on1 (stereo not drawn)	0.101
CN1CCCC2(CCN(c3cccc(C(F)(F)F)n3)C2)C1=O (stereo not drawn)	7.87
CCc1nc(NC(=O)NCCc2cscn2)nn1C	2.31
CC(C)Cc1cc(C(=O)NCC2CCCN(Cc3ccco3)C2)on1 (stereo not drawn)	-5.12
O=C(Nc1ccc(-c2ccco2)cc1)C1CCCN(Cc2ccon2)C1 (stereo not drawn)	1.17
CN(Cc1cc(-c2cccnc2)no1)C(=O)C1CCCN1S(C)(=O)=O (stereo not drawn)	-2.54
CCCn1ccnc1CN1CCCC(O)(CN2CCCC2)C1 (stereo not drawn)	-2.69
Cc1cc(C(=O)N2CCC3(CCC(=O)N(CC(N)=O)C3)CC2)ccc1O	-7.5
COc1ccc(CN2CCN(c3nccnc3OC)CC2=O)cc1	2.82
CCC(=O)N1CCc2[nH]cnc2C12CCN(C1CCOCC1)CC2	-6.47
CC(NC(=O)c1cc2n(n1)CCCN(C(C)C)C2)c1cn2ccsc2n1 (stereo not drawn)	-3.39
CC(C)c1ccc(CN2CCCC3(CC2)CN(C)C(=O)O3)cc1 (stereo not drawn)	-3.44
CSCC[C@H](NC(C)=O)c1nc(Cc2ccccc2)n[nH]1	5.06
COCCN(C)c1nc(-c2ccncc2)nc2c1CCN(C(C)=O)C2	-2.16
O=C1CC2(CCN(Cc3ccc(-c4ccn[nH]4)s3)CC2)CN1	-137
Cc1nc(CN2CCN(C(=O)COc3c(C)ccc(C)c3C)CC2)no1	-1.4
Cc1cccc2[nH]c(C3CCCN3Cc3ccc(CO)o3)nc12 (stereo not drawn)	10.3

SMILES	cytotoxicity at 10 µM [%]
NC(=O)CCN1CCc2onc(-c3ccccc3F)c2C1	5.21
Cc1ccc2cc(CN(C)Cc3nccs3)c(=O)[nH]c2c1	2.91
CCC(C(=O)NC(C)(C)C)n1cccc(OC)c1=O (stereo not drawn)	-1.04
COc1nccnc1N1CCCC2(C1)C(=O)N(C)c1ccccc12 (stereo not drawn)	-6.47
O=C(CCCc1ccc(Cl)cc1)N1CCN(C(=O)c2ccc[nH]2)CC1	10.7
CN(CCN1CCCCCC1)C(=O)c1cc(CN2CCC(O)CC2)on1	-17.5
CC(C)CN1CCC(c2nc3c([nH]2)CC(C)(C)CNC3=O)C1 (stereo not drawn)	-10.6
CN(C)C(=O)Cc1ccc(NC(=O)NC2CCCCC2)cc1	-11.3
CCOCC(O)CN1CCN(C(=O)c2ccc(OC)cc2)CC1 (stereo not drawn)	5.22
Cc1nn(CC(C)C)c(N(C)C)c1CNCc1ccc(CO)c(F)c1	-14.4
Cc1nc(CC(=O)N2CCc3nnc(N(C)C)cc3C2)cs1	-7.07
COc1cc(C)nc(N2CCN(C(=O)CSC)CC2)n1	-6.42
COCC(=O)NC(C)c1cccc(Br)c1 (stereo not drawn)	-8.13
CCC(C)NC(=O)CS(=O)(=O)Cc1cc(Cl)c2c(c1)OCCCO2 (stereo not drawn)	2.19
CS(=O)(=O)c1ccc(CNC(=O)N2CCC(C(N)=O)CC2)cc1	-3.78
O=C(Cc1ccc2c(c1)OCCO2)NC1CC1	-11.2
O=C(Cc1ccc(F)c(Br)c1)NC1CCN(CC(F)F)CC1	-22
CC(Cn1cccn1)NC(=O)NCCc1cccs1 (stereo not drawn)	-15.3
Cc1cn2c(n1)CCC(NC(=O)c1cc[nH]n1)C2 (stereo not drawn)	-8.06
O=C(NCc1nncn1-c1ccccc1)C1CCCCC1	-22.1
CCc1nc(C2CCCN2C(=O)CCCn2cncn2)no1 (stereo not drawn)	-11.4
CS(=O)(=O)N1CCC(NC(=O)COc2ccc(Cl)cc2)CC1	-4.05
Cc1cnn(CC2CCCN2C(=O)c2ccc(F)c(F)c2)c1 (stereo not drawn)	-7.68

SMILES	cytotoxicity at 10 µM [%]
Cc1cc(C)n(C2CCCN(C(=O)c3cc(C(N)=O)cs3)C2)n1 (stereo not drawn)	-11.4
O=C(CCOCC(F)(F)F)N1CCCC(n2ccnc2)C1 (stereo not drawn)	-8.14
CCc1n[nH]c(C2CN(C(=O)c3ccc4c(c3)COC4)CCO2)n1 (stereo not drawn)	-1.63
Cc1ccc(CN(CC(=O)N2CCOC(C)C2)C2CC2)cc1 (stereo not drawn)	-11.9
CCc1nc(CN2CCCN(C(=O)COC)CC2)cs1	-18.9
O=C(c1csc(-c2cccs2)n1)N1CCCC1Cn1cccn1 (stereo not drawn)	-4.69
CNC(=O)[C@@H](c1ccccc1OC)N1CCC[C@H]1C(=O)N1CC[C@@H](O)C1	-2.71
CN1C(=O)CC(c2ccccc2)C12CCN(CCO)CC2 (stereo not drawn)	6.47
COCCN1CCC2(COCCN(C(=O)Cc3cccs3)C2)C1 (stereo not drawn)	4.29
CN(C)S(=O)(=O)N1CCC2(CC1)CC(Oc1ccccn1)CO2 (stereo not drawn)	-133
O=C(Nc1cccnc1)[C@H]1COC[C@H]2CN(C3CCCC3)C[C@H]21	-20.1
Cc1occc1C(=O)N1CCC2(CCCN(Cc3cccs3)C2)C1 (stereo not drawn)	4.3
CS(=O)(=O)N1CCOCC2(CN(Cc3ccccn3)CCO2)C1 (stereo not drawn)	3.42
Cc1occc1C(=O)N1C[C@@H](OCc2cccnc2)[C@H]2OCCC[C@@H]21	3.16
O=C(c1ccnnc1)N1C[C@@H]2C[C@@H](c3nc(C4CC4)cs3)O[C@@H]2C1	-124
COc1cccc(-c2n[nH]cc2CNC2CCN(C(C)C)CC2)c1	0.353
COCCOCC(=O)N1C[C@@H]2CC[C@H]1CN(C1Cc3ccccc3C1)C2	-9.04
CCNc1nc2cn(-c3ccc(Cl)cc3)c(=O)c-2c[nH]1	7.67
CN(C)C(=O)N1C[C@H]2CC[C@@H](C1)N(S(=O)(=O)c1cccnc1)C2	-6.55
Cc1cc(CN2C[C@@H]3CC[C@H]2CN(Cc2c(C)noc2C)C3)ccc1F	-6.74
O=C(CC1CCCC1)N1C[C@@H]2C[C@@H]1CN2	-0.714
